Data set [1] deals with MCF7. As to the kind of experiment: Induction of apoptosis in human MCF7 cells assessed as necrotic cells at 3 uM after 24 hrs by annexin V-FITC/propidium iodide staining based flow cytometry (reference value: 4.76%). The data set is classed as functional. The procedure, abridged:
(§1)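 Apoptosis by Annexin V-FITC/PI dual staining: MCF-7 cells treated 24 h at 3, 6 and 9 µM, then harvested, stained and acquired by flow cytometry; early apoptotic = AnnexinV+/PI−, live = AnnexinV−/PI−, necrotic = AnnexinV−/PI+.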
Background: In flow cytometry, cells or beads pass a laser one at a time.

Data set [2] deals with MCF7. As to the kind of experiment: Induction of apoptosis in human MCF7 cells assessed as early apoptotic cells at 6 uM after 24 hrs by annexin V-FITC/propidium iodide staining based flow cytometry (reference value: 7.36%). The data set is classed as functional. In outline: as §1
Data set [3] concerns MCF7. As to the kind of experiment: Induction of apoptosis in human MCF7 cells assessed as early apoptotic cells at 3 uM after 24 hrs by annexin V-FITC/propidium iodide staining based flow cytometry (reference value: 7.36%). The data set is classed as functional. The procedure, abridged:
as §1

Data set [4] deals with MCF7. As to the kind of experiment: Induction of apoptosis in human MCF7 cells assessed as necrotic cells at 9 uM after 24 hrs by annexin V-FITC/propidium iodide staining based flow cytometry (reference value: 4.76%). The data set is classed as functional. The procedure, abridged:
as §1

For data set [5], the system named is MCF7. The data set can be described thus: Decrease in PCNA levels in human MCF7 cells at 3 to 9 uM after 24 hrs by Western blot analysis. The class given is functional, cell-based. In outline:
(§2)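 MCF-7 or PC-3 cells treated with compound for 24 h, harvested; PCNA, Bax and Bcl-2 protein expression checked by Western blotting.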
On the technique in general: A western blot detects proteins with antibodies after separation by electrophoresis.

The subject of data set [6] is MCF7. The data set can be described thus: Induction of apoptosis in human MCF7 cells assessed as late apoptotic cells at 6 uM after 24 hrs by annexin V-FITC/propidium iodide staining based flow cytometry (reference value: 5.25%). The data set is classed as functional. The procedure, abridged:
as §1

For data set [7], the system named is MCF7. As to the kind of experiment: Induction of morphological changes in human MCF7 cells at 1 to 6 uM after 24 hrs by phase contrast microscopy. The data set is classed as functional, cell-based. The procedure, abridged:
(§3)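 Cells were exposed to a range of concentrations for 24 h. Cell number and morphology, including detachment from the surface, were assessed by phase-contrast microscopy at 10X magnification.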

Data set [8] in a line: Intrinsic clearance in liver microsomes (unknown origin) assessed per mg of protein at 5 ug/ml in presence of NADPH by UPLC analysis. The class given is ADME, Microsome. Background: Microsomes from liver hold many membrane-bound enzymes, among them those of drug oxidation.
The test system of data set [9] is MCF7. The data set can be described thus: Decrease in Bcl-2 expression in human MCF7 cells at 3 to 9 uM after 24 hrs by Western blot analysis. The data set is classed as functional, cell-based. The procedure, abridged: as §2
A short description of data set [10]: Half life in liver microsomes (unknown origin) at 5 ug/ml in presence of NADPH by UPLC analysis. The class given is ADME, Microsome.
Data set [11] concerns MCF7. As to the kind of experiment: Induction of apoptosis in human MCF7 cells assessed as decrease in live cells after 24 hrs by annexin V-FITC/propidium iodide staining based flow cytometry. The data set is classed as functional, cell-based. In outline: as §1
The subject of data set [12] is MCF7. The data set can be described thus: Cell cycle arrest in human MCF7 cells assessed as accumulation at G0/G1 phase at 6 uM after 24 hrs by propidium iodide staining based flow cytometry (reference value: 45.67%). The data set is classed as functional. The procedure, abridged: (§4)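 Cells treated 24 h with test compound, MCF-7 at various concentrations and PC-3 at various concentrations; cells harvested, stained with propidium iodide and acquired by flow cytometry for cell cycle phase distribution.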

The test system of data set [13] is MCF7. As to the kind of experiment: Induction of apoptosis in human MCF7 cells assessed as viable cells at 6 uM after 24 hrs by annexin V-FITC/propidium iodide staining based flow cytometry (reference value: 82.63%). The class given is functional. Conditions: MCF7, 24 h, read-out: Activity. The procedure, abridged: (§5)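 MCF-7 cells exposed to 3, 6 or 9 μM and PC-3 cells to 4.8 or 8.8 μM for 24 h, then harvested and dual-stained with Annexin V-FITC/PI and read by flow cytometry. Gates: live AnnexinV⁻/PI⁻, early apoptotic AnnexinV⁺/PI⁻, necrotic AnnexinV⁻/PI⁺.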

Data set [14] relates to MCF7. As to the kind of experiment: Induction of apoptosis in human MCF7 cells assessed as early apoptotic cells at 9 uM after 24 hrs by annexin V-FITC/propidium iodide staining based flow cytometry (reference value: 7.36%). The class given is functional. The procedure, abridged:
as §1

The target of data set [15] is Serine/threonine-protein kinase AKT (Homo sapiens) (UniProt P31751+Q9Y243+P31749). As to the kind of experiment: Inhibition of Akt phosphorylation at […] in human MCF7 cells at 9 uM after 24 hrs by Western blot analysis. The class given is cell-based. In outline: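 Protein expression was analysed by Western blotting of cells harvested after 24 h compound treatment.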
Serine/threonine-protein kinase AKT (Homo sapiens), sequence (P31749 whole entry, looked up): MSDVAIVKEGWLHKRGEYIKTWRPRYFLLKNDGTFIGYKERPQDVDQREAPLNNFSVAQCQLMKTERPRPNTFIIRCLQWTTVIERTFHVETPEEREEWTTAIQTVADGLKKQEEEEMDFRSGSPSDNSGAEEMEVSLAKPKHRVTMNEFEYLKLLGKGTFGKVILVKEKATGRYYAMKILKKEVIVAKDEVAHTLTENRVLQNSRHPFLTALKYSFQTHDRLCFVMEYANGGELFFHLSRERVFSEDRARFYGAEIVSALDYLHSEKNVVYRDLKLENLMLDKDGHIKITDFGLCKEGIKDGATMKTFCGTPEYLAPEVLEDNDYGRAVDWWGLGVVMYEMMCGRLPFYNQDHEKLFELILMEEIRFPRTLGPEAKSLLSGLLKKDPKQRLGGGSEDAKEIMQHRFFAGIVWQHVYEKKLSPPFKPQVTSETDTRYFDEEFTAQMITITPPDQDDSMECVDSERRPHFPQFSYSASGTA
Serine/threonine-protein kinase AKT (Homo sapiens), sequence (P31751 whole entry, looked up): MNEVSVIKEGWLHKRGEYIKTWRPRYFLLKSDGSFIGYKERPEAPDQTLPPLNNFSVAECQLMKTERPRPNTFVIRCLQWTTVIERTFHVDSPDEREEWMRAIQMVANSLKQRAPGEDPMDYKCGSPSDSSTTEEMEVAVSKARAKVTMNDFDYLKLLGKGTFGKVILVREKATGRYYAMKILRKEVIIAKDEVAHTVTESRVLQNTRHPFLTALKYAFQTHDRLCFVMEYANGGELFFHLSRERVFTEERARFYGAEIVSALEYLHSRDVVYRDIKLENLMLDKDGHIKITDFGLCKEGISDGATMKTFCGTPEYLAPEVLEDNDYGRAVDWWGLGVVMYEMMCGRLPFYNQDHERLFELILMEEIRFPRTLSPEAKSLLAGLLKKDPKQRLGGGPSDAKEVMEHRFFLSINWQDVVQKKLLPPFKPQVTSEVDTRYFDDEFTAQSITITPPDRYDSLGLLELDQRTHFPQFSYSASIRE
Serine/threonine-protein kinase AKT (Homo sapiens), sequence (Q9Y243 whole entry, looked up): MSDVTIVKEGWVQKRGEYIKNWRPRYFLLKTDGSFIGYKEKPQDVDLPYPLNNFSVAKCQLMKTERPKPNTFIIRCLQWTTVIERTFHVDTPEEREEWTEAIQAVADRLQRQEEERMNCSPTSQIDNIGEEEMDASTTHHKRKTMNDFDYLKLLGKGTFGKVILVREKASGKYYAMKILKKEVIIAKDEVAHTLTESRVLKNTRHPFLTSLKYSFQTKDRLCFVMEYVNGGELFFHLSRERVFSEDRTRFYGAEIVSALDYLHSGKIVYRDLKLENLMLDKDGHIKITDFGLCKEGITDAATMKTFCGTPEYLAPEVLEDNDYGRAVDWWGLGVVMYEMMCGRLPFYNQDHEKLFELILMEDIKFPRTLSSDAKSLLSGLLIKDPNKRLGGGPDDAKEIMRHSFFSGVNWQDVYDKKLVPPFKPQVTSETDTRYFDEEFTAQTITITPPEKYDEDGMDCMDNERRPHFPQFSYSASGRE

Data set [16] concerns MCF7. As to the kind of experiment: Induction of mitochondrial membrane depolarization in human MCF7 cells at 6 uM after 24 hrs by JC-1 staining based flow cytometry (reference value: 11%). The class given is functional.
For data set [17], the system named is MCF7. As to the kind of experiment: Induction of morphological changes in human MCF7 cells assessed as cell detachment at >6 uM after 24 hrs by phase contrast microscopy. The class given is functional, cell-based. The procedure, abridged:
as §3

Data set [18] is described as follows: Intrinsic hepatic clearance in liver microsomes (unknown origin) assessed per mg of protein at 5 ug/ml in presence of NADPH by UPLC analysis. The class given is ADME, Microsome. Conditions: read-out: CLH (converted).
Data set [19] deals with MCF7. As to the kind of experiment: Induction of mitochondrial membrane depolarization in human MCF7 cells at 9 uM after 24 hrs by JC-1 staining based flow cytometry (reference value: 11%). The class given is functional.
For data set [20], the system named is PC-3. The data set can be described thus: Induction of mitochondrial membrane depolarization in human PC3 cells at 8.8 uM after 24 hrs by JC-1 staining based flow cytometry (reference value: 4.51%). The data set is classed as functional.
Data set [21] deals with PC-3. The data set can be described thus: Induction of apoptosis in human PC3 cells assessed as late apoptotic cells at 8.8 uM after 24 hrs by annexin V-FITC/propidium iodide staining based flow cytometry (reference value: 0.80%). The data set is classed as functional. The procedure, abridged:
as §5

In data set [22] the test system is PC-3. As to the kind of experiment: Induction of apoptosis in human PC3 cells assessed as early apoptotic cells at 8.8 uM after 24 hrs by annexin V-FITC/propidium iodide staining based flow cytometry (reference value: 4.44%). The class given is functional. The procedure, abridged:
as §5

Data set [23] concerns PC-3. As to the kind of experiment: Cell cycle arrest in human PC3 cells assessed as accumulation at S phase at 4.8 uM after 24 hrs by propidium iodide staining based flow cytometry (reference value: 25.01%). The class given is functional. The procedure, abridged:
as §4

Data set [24] in a line: Half life in liver microsomes (unknown origin) at 8 ug/ml in presence of NADPH by UPLC analysis. The class given is ADME, Microsome.
Data set [25] deals with PC-3. As to the kind of experiment: Induction of apoptosis in human PC3 cells assessed as viable cells at 4.8 uM after 24 hrs by annexin V-FITC/propidium iodide staining based flow cytometry (reference value: 92.24%). The class given is functional. The settings on record: PC-3, 24 h, read-out: Activity. In outline: as §5
Data set [26] relates to PC-3. The data set can be described thus: Increase in Bax expression in human PC3 cells at 4.8 to 8.8 uM after 24 hrs by Western blot analysis. The class given is functional, cell-based. In outline:
as §2

The nature of data set [27]: Elimination rate constant in liver microsomes (unknown origin) at 8 ug/ml measured up to 60 mins by UPLC analysis. The class given is ADME, Microsome.
Data set [28] is described as follows: Intrinsic hepatic clearance in liver microsomes (unknown origin) assessed per mg of protein at 8 ug/ml in presence of NADPH by UPLC analysis. Conditions: read-out: CLH (converted). The data set is classed as ADME, Microsome.
The subject of data set [29] is PC-3. The data set can be described thus: Induction of apoptosis in human PC3 cells assessed as increase in early apoptotic cells after 24 hrs by annexin V-FITC/propidium iodide staining based flow cytometry. The class given is functional, cell-based. In outline:
as §5

In data set [30] the test system is PC-3. The data set can be described thus: Inhibition of colony formation in human PC3 cells incubated for 24 hrs measured till day 7 by crystal violet staining based assay. The data set is classed as functional, cell-based. The procedure, abridged:
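Cells were treated with a range of concentrations for 24 h. The medium was then replaced with complete medium and cells were grown for 7 days. Colonies were stained with 0.1% crystal violet.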

Data set [31] relates to PC-3. As to the kind of experiment: Decrease in Bcl-2 expression in human PC3 cells at 4.8 to 8.8 uM after 24 hrs by Western blot analysis. The class given is functional, cell-based. In outline: as §2
In data set [32] the test system is PC-3. As to the kind of experiment: Induction of morphological changes in human PC3 cells assessed as cell detachment at >8.8 uM after 24 hrs by phase contrast microscopy. The class given is functional, cell-based. In outline: as §3
Data set [33] concerns PC-3. As to the kind of experiment: Decrease in PCNA levels in human PC3 cells at 4.8 to 8.8 uM after 24 hrs by Western blot analysis. The class given is functional, cell-based. The procedure, abridged:
as §2

Activity calls are given as the source filed them. The calls are words filed in the database; no cut-off is given here.

What is called half-life is the time in which the quantity being followed falls by half. Usually inhibition stands for the change of the read-out against control, counted positive when it falls.

Regarding `O=C1/C(=C/c2ccccc2F)CN(Cc2cn(Cc3ccc(F)cc3)nn2)C/C1=C\c1ccccc1F`, the Activity in the data set with MCF7 [1] is 6.18%; in the data set on MCF7 [2] it was 30.56%; with MCF7 [3] it was 25.08%; in the data set on MCF7 [4], 9.22%; with MCF7 [6] it was 15.2%; in the data set with MCF7 [11] it was “Dose-dependent effect”. In addition, the Activity worked out at 11.97% with MCF7 [12], 30.88% in the data set on MCF7 [14], 85.6% in the data set with MCF7 [16] and 89.87% with MCF7 [19]. Besides, the result in the data set on MCF7 [5], in the data set on MCF7 [7], with MCF7 [9] and in the data set with MCF7 [17] was Active. In addition, the CLint in [8] was 0.176 mL/min/mg. The half-life at 5 ug/ml in data set [10] turned out to be 7.52 min. Also, the viability at 6 µM in the data set on MCF7 [13] was 50%. Besides, in data set [15], the inhibition turned out to be 100%. Besides, the CLint scaled at 5 ug/ml in data set [18] was 5280 mL/min/kg.

On to `Cc1ccc(/C=C2\CN(Cc3cn(Cc4ccccc4F)nn3)C/C(=C\c3ccc(C)cc3)C2=O)cc1`, for which the Activity was 32.02% in the data set with PC-3 [20]; 0.88% in the data set on PC-3 [21]; 17.54% with PC-3 [22]; 21.02% with PC-3 [23]; “Dose-dependent effect” with PC-3 [29]. For the same compound, the half-life at 8 ug/ml in data set [24] came to 15.9 min. In addition, in the data set on PC-3 [25], the viability at 4.8 µM stood at 85.3%. The outcome in the data set with PC-3 [26], with PC-3 [31], with PC-3 [32] and with PC-3 [33] was Active. The k el at 1 h, 8 ug/ml in data set [27] is 0.000733 s⁻¹. Further, the CLint scaled at 8 ug/ml in [28] is 2630 mL/min/kg. In the data set on PC-3 [30], the inhibition entry was “Dose-dependent effect”.
